# esBAF inh: Bmi1 luciferase reporter increase in mESCs, primary screen, esBAF inhibitor project, mouse ES cells, Bmi1 luciferase knock-in, single point; 24 h; 100% = twice the neutral-well signal; reporter increase, % at 12.5 µM; 2% of 350,000 active; AID 602393, 2012; in the data active = activation above about 40%; inconclusive = no clear call, values can overlap the other calls;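 note: a rise in the Bmi1 reporter signal indicates esBAF inhibition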
# MITF TRPM1 HTS: activators of MITF-driven TRPM1 promoter reporter, primary screen, cell-based, SK-MEL-5, luciferase, single point; SK-MEL-5 TRPM1-promoter luciferase, 24 h; % of positive control, neutral wells = 0; activation, % at 12.5 µM; 0.75% of 300,000 active; AID 588334, 2011;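 active = mean activation of at least 80% with every replicate also reaching 80%; inconclusive = mean reaches 80% but some replicate falls short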
# Casp6 inh: human caspase-6 inhibitors, primary screen, biochemical, VEID-R110 fluorescence, single point, set 2. 0.53% of 350,000 active. AID 686996, 2013. purified caspase-6, Z-VEID-R110 cleavage fluorescence. inhibition, % at 12.5 µM. P55212;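 active = mean inhibition across replicates at least about 35%, with every replicate also reaching that limit, limit read from the data; inconclusive = only one of the two criteria met; inactive = neither criterion met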
# Target sequence (P55212 24-179 limits assumed): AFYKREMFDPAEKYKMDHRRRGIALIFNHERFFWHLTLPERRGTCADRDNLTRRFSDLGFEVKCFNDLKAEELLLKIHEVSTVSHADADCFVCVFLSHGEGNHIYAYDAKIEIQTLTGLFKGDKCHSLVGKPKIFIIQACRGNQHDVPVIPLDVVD
# Target sequence (P55212 194-293 limits assumed): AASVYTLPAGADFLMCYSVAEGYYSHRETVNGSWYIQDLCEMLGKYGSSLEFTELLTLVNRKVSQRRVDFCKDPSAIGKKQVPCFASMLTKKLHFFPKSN
# Wnt act: Wnt/beta-catenin pathway activators, primary screen, cell-based, plate reader, single point; Wnt/beta-catenin reporter cell assay, activator; activation, % at 9.35 µM; 1.2% of 300,000 active; AID 743398, 2014; in the data active = activation above about 30%, passing the limit was not always enough; inconclusive = no clear call, values can overlap the other calls
# XiGFP reactiv: activators of inactive X chromosome reactivation, primary screen, imaging, XiGFP fibroblasts, GFP high-content imaging, set 2; 0.055% of 360,000 active; XiGFP mouse fibroblasts, % GFP-positive cells imaging, 3 d; cells co-treated with 5-aza-dC sensitizer; scaled so ellipticine positive control = 100%; activation, % at 7.58 µM;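 active = mean normalized replicate activation at least 10% and every replicate at or above 10%; inconclusive = only one of the two criteria met; inactive = mean below 10% and not all replicates reach 10%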
#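 Material: XiGFP fibroblasts, SV40-immortalized; Buffer or medium: DMEM containing 5-aza-dC; Compound dosing: single point; Times: 3 days compound exposure.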
# NSD2 inh: NSD2 histone methyltransferase inhibitors, primary screen, biochemical, AlphaScreen, single concentration, set 2; NSD2 peptide methylation, 120 min; inhibition, % at 12.5 µM; 0.54% of 310,000 active; in the data active = inhibition above about 50%
# Hits are given with their value; – = inactive; ? = inconclusive; · = not tested or not shown. A selection: hits, their analogues and other compounds. The true share with any hit is near 3%.
SMILES,esBAF inh,MITF TRPM1 HTS,Casp6 inh,Wnt act,XiGFP reactiv,NSD2 inh
Cc1ccc(NC(=O)c2cc(-c3ccco3)on2)cc1C,47.4,–,·,·,·,–
O=C(CSc1nnnn1C1CCCC1)Nc1cccc(NC(=O)c2ccco2)c1,–,–,·,·,·,·
O=c1nc(/C=C/c2ccc(O)c(O)c2)oc2ccccc12,–,82,·,·,·,·
O=C(N/N=C\c1cc2c(cc1Cl)OCO2)c1cccs1,52.8,–,–,–,–,–
CCN(CC(=O)NCCCn1ccnc1)S(=O)(=O)c1ccc(C)cc1,–,–,–,–,–,–
O=C(C[C@H]1C[C@H]2c3cc(NC(=O)Nc4ccc(F)cc4)ccc3O[C@H]2[C@H](CO)O1)NC1CCCCC1,–,·,·,·,–,·
COc1cccc(NC(=O)c2c(F)cccc2F)c1,–,–,–,–,–,·
CCOC(=O)C(=NC(C)C)NNc1cc(Cl)ccc1Cl,·,–,–,39.8,–,–
Cc1cc(=O)oc2cc(NS(=O)(=O)c3ccccc3)ccc12,·,·,–,52.5,–,–
CC(C)c1ccc(Nc2ncc3c(n2)CCN(C(=O)Nc2ccc(F)c(Cl)c2)C3)cc1,56.3,·,–,–,–,–
Nc1c(C(=O)NC2CCCC2)sc2nc(-c3cccs3)ccc12,·,–,·,·,·,–
COc1ccc(C(=O)Nc2nc3c(s2)Cc2cc(OC)ccc2-3)cc1,–,–,·,·,·,–
O=C(NNC(=O)c1ccc(Cl)cc1Cl)c1ccc2ccccc2c1,–,–,–,–,–,–
O=C(NC(=S)Nc1nc(-c2ccc([N+](=O)[O-])cc2)cs1)c1ccco1,54,–,–,–,–,–
O=C1C=C(c2ccc3[nH]ccc3c2)CCC1,88.0,?,–,46.4,–,·
COc1ccc2c(c1)C1=NN(/C(C)=C\C(C)=O)C(c3ccccc3)C1CC2 (stereo not drawn),48.3,–,·,·,·,–
O=C(Nc1ccccc1)c1cc2ccccc2s1,45,–,–,–,–,–
CCOc1ccc(C(N)=O)cc1OC,–,–,·,–,·,–
O=C(COC(=O)c1ccc([N+](=O)[O-])s1)NNC(=O)c1ccccc1,–,–,·,·,·,·
CN(/N=C/c1ccncc1)c1cnc2ccccc2n1,·,–,–,37.3,–,–
CC(C)C(=O)Nc1cccc(NC(=S)NC(=O)c2ccc3c(c2)OCO3)c1,62.2,–,–,–,–,–
COCC1CCN(C(=O)c2ccc3oc(CCCc4ccccc4)nc3c2)C1 (stereo not drawn),46.0,–,–,–,–,–
C=CCNC(=O)C1CCN(c2cc(C)nc(-c3ccccc3)n2)CC1,–,–,–,–,–,–
Cc1c(C#N)c(O)[nH]c(=O)c1N=Nc1ccc(S(N)(=O)=O)cc1,–,–,44.4,–,–,–
O=C(C[C@H]1C=C[C@@H](NC(=O)C2CCOCC2)[C@H](CO)O1)Nc1ccccc1,·,·,–,·,–,·
SMILES,esBAF inh,MITF TRPM1 HTS,Casp6 inh,Wnt act,XiGFP reactiv,NSD2 inh
O=C(NCc1ccccc1)c1cc(-c2ccco2)on1,42.4,–,–,–,·,–
C(=C\c1cc(/C=C/c2ccccc2)ncn1)/c1ccccc1,55,–,·,37,·,–
N#Cc1nc(COc2ccc(Cl)cc2)oc1N1CCCCCC1,–,–,·,–,·,–
O=c1[nH]c(Nc2ccccc2)cc2ccccc12,·,–,·,·,·,82
COc1ccc(-c2csc(N3C(=O)CNC3=S)n2)cc1,·,–,·,–,–,–
O=C(C[C@@H]1C[C@@H]2c3cc(NC(=O)CC4CC4)ccc3O[C@@H]2[C@@H](CO)O1)NCc1cccnc1,–,·,–,·,–,·
CCCNC(=O)N1[C@@H]2CN(C(=O)c3cccnc3)c3ccccc3[C@@H]2[C@@H]1CO,–,·,–,·,–,·
O=C(COc1ccc(Cl)cc1Cl)Nc1cccc(-c2ccc(N3CCOCC3)nn2)c1,·,–,–,–,–,–
CC(C)NC(=O)c1cc(-c2cccs2)on1,–,·,·,55,·,–
N#C/C(=C\c1ccc(F)cc1)c1nc(-c2ccco2)cs1,79.1,–,–,–,–,–
COc1ccc2c3c([nH]c2c1)[C@H](CO)N(C(=O)CC1CC1)CC31CN(C(=O)CC2CC2)C1,·,·,·,·,–,·
C[C@H](CO)N1C[C@H](C)[C@@H](CN(C)Cc2cncnc2)Oc2cc(C#C[C@@H](C)O)ccc2S1(=O)=O,–,·,·,·,–,·
O=C(O)c1cc2ccccc2c2c1C(=O)c1ccccc1-2,–,·,–,–,–,–
Cc1[nH]c(=O)[nH]c1C(=O)CCCCC(=O)OCC(=O)Nc1ccccn1,·,–,·,·,·,142.2
O=C(C[C@@H]1C=C[C@@H](NC(=O)C2CCOCC2)[C@@H](CO)O1)NCc1ccccc1Cl,·,·,–,·,–,·
CCOc1ccc2nc(NC(=O)CS(=O)(=O)c3ccccc3)sc2c1,–,–,·,·,·,–
CC(=O)N1Cc2cc(C(=O)NCc3cccc(F)c3)nc(-c3cccc(C4=CCCC4)c3)c2[C@@H]1CCO,·,·,–,·,–,·
C[C@H](CO)N1C[C@H](C)[C@@H](CN(C)C(=O)[C@H]2CCCN2C)OCc2ccccc2-c2c(n(C)c3ccccc23)C1=O,·,·,·,·,–,·
CCC(=O)N[C@H]1C=C[C@@H](CC(=O)OC)O[C@@H]1CO,–,·,–,·,–,·
Cc1ccccc1Cn1nnc(-c2ccc3c(c2)OCO3)n1,51,–,·,·,·,–
COC(=O)c1c(-c2ccc(F)cc2)csc1NC(=O)c1ccco1,·,118,·,·,·,–
CC(=O)NC(=S)Nc1ccc(NC(=S)NC(=O)/C=C/c2ccco2)cc1,·,–,–,–,–,–
Cc1cc(NC(=O)c2ccco2)sc1C,–,104,–,62,–,–
Cc1ccc2nc(-c3ccc(Cl)cc3)c(Cc3ccccc3C(F)(F)F)n2c1,50,·,–,–,–,·
COc1ccc(/C(C#N)=C/c2ccccn2)cc1,–,–,–,33,–,–
Cc1ccc(N2NC(=O)/C(=C/c3ccc(-c4ccc(Cl)c(C(=O)O)c4)o3)C2=O)cc1,–,–,–,–,–,–
CCOC(=O)Nc1nnc(-c2ccccc2OC)s1,–,–,·,·,·,–
COc1ccc(/C=N/Nc2nc(C)nc(N)n2)cc1,54.9,–,–,–,–,–
CCCCNC(=O)C1CC(c2cccc([N+](=O)[O-])c2)=NO1 (stereo not drawn),89.8,88.6,–,37.6,–,·
